Consider 32 compounds from ChEMBL document CHEMBL4385626, “SAR optimization studies on modified salicylamides as a potential treatment for acute myeloid leukemia through inhibition of the CREB pathway” (Bioorg Med Chem Lett, 2019).

The test system of one data set is HL-60. The experiment in a line: Cytotoxicity against human HL60 cells incubated for 3 days by CellTiter-Glo luminescent assay. Format: functional, cell-based. Conditions: HL-60, 72 h. An outline of the steps: (§1)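 CellTiter-Glo viability read-out on leukemia cell lines. IC50 reported as the average of triplicates.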
In a further data set the test system is KG-1. As to the kind of experiment: Cytotoxicity against human KG1 cells incubated for 3 days by CellTiter-Glo luminescent assay. Format: functional, cell-based. The settings on record: KG-1, 72 h. The essentials: as §1
The nature of data set [1]: Inhibition of KIX-RLucC fused CBP (unknown origin) binding to KID-RLucN fused CREB (unknown origin) transfected in human HEK293 cells preincubated with compound 30 mins before forskolin addition and measured after 90 mins in presence of coelenterazine by split Renilla luciferase complementation assay.
In a further data set the test system is Bone marrow cell. The experiment in a line: Cytotoxicity against human bone marrow cells incubated for 3 days by CellTiter-Glo luminescent assay. Format: cell-based. The settings on record: 72 h.
For another data set, the species on record is Homo sapiens. The experiment in a line: Inhibition of CBP KIX domain (unknown origin) binding to BODIPY-labeled phosphorylated CREB KID domain (unknown origin) interaction pre-incubated for 30 mins by fluorescence polarization assay. The essentials: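 Fluorescence polarization with BODIPY-labeled phosphorylated CREB KID domain and the CBP KIX domain. Polarization reports the degree of KIX-KID binding.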

Data set [2] can be described thus: Metabolic stability in mouse liver microsomes assessed as half life in presence of NADPH by LC-MS/MS analysis. Format: ADME, Microsome.
The next data set concerns NALM-6. As to the kind of experiment: Cytotoxicity against human NALM6 cells incubated for 3 days by CellTiter-Glo luminescent assay. Conditions: NALM-6, 72 h. The class given is functional, cell-based. An outline of the steps: as §1
Another data set relates to Jurkat. As to the kind of experiment: Cytotoxicity against human Jurkat cells incubated for 3 days by CellTiter-Glo luminescent assay. The class given is functional, cell-based. The settings on record: 72 h. An outline of the steps: as §1
Data set [3] can be described thus: Metabolic stability in human liver microsomes assessed as half life in presence of NADPH by LC-MS/MS analysis. The class given is ADME, Microsome.
Data set [4] is described as follows: Elimination half life in NSG mouse at 2 mg/kg, iv measured after 7 to 150 mins by LC/MS/MS analysis. Format: ADME, organism-based. The settings on record: in vivo, read-out: beta t1/2 (converted). The essentials:
(§2)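 Single IV dose of 2 mg/kg to NSG mice (NOD.Cg-Prkdc scid Il2rg tm1Wjl/SzJ), vehicle DMSO/Kolliphor EL/water (3/5/82). Compound levels measured in plasma at various times after injection. PK parameters derived from the plasma time-concentration profiles.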

Data set [5] is described as follows: Apparent volume of distribution in NSG mouse at 2 mg/kg, iv measured after 7 to 150 mins by LC/MS/MS analysis. The class given is ADME, organism-based. The settings on record: in vivo. The essentials: as §2
A short description of data set [6]: MRT (0 to infinity) in NSG mouse at 2 mg/kg, iv measured after 7 to 150 mins by LC/MS/MS analysis. The class given is ADME, organism-based. The settings on record: in vivo. The essentials:
as §2

The nature of data set [7]: AUC (0 to t) in NSG mouse at 2 mg/kg, iv measured after 7 to 150 mins by LC/MS/MS analysis. Format: ADME, organism-based. The settings on record: in vivo. An outline of the steps: as §2
Data set [8] is described as follows: Plasma concentration in NSG mouse at 2 mg/kg, iv measured after 7 to 150 mins by LC/MS/MS analysis. The settings on record: in vivo. The class given is ADME, organism-based. An outline of the steps: as §2
A short description of data set [9]: AUC (0 to infinity) in NSG mouse at 2 mg/kg, iv measured after 7 to 150 mins by LC/MS/MS analysis. Format: ADME, organism-based. Details: dose 2 mg/kg, time infinity, route intravenous. Conditions: in vivo. The essentials:
as §2

A short description of data set [10]: Volume of distribution at steady state in NSG mouse at 2 mg/kg, iv measured after 7 to 150 mins by LC/MS/MS analysis. Format: ADME, organism-based. The settings on record: in vivo. An outline of the steps: as §2

Active and inactive are the calls of the source. No cut-off for these calls is given here.

Take `N#Cc1ccc(NC(=O)c2cc(Cl)ccc2O)cc1`: the half-maximal inhibitory concentration (IC50) in the data set on HL-60 was found to be 700 nM; in the data set on KG-1, 1860 nM; in data set [1], 3990 nM.
For `N#Cc1ccc(NC(=O)c2ccc3ccccc3c2)cc1` the same measures were more than 10000 nM, more than 10000 nM and more than 7000 nM.
On to `O=C(Nc1cc(C(F)(F)F)cc(C(F)(F)F)c1)c1cc(Br)ccc1O`, for which the IC50 is 290 nM in the data set on HL-60; more than 10000 nM with Bone marrow cell; 590 nM in the data set with NALM-6; 350 nM in the data set with Jurkat; 300 nM in the data set with KG-1; 1240 nM in data set [1]. Also, the inhibition result in the data set listed under Homo sapiens is “Active”. In addition, the values for the half-life in data set [2] and in data set [3] were 29.1 min and 52 min, respectively.
Consider `COc1ccc(O)c(C(=O)Nc2ccc(C#N)cc2)c1`, for which the 50% inhibitory concentration (IC50) in the data set on HL-60 was more than 10000 nM; in the data set with KG-1 it was more than 10000 nM; in data set [1], more than 7000 nM.
As to `N#Cc1ccc(NC(=O)c2cc(Br)ccc2O)cc1`, the IC50 in the data set on HL-60 was 620 nM; in the data set on KG-1, 1290 nM; in data set [1] it was 3030 nM.
Regarding `O=C(Nc1ccc([N+](=O)[O-])cc1Cl)c1cc(F)ccc1O`, the IC50 in the data set on HL-60 was determined as 280 nM; with NALM-6 it was 910 nM; with Jurkat, 530 nM; with KG-1, 490 nM; in data set [1] it was 1520 nM.
For `COc1cccc(O)c1C(=O)Nc1ccc(C#N)cc1`, the IC50 in the data set on HL-60 is more than 10000 nM; in the data set with KG-1, more than 10000 nM; in [1], more than 7000 nM.
In the case of `N#Cc1ccc(NC(=O)c2cc3ccccc3cc2O)cc1`, the IC50 in the data set with HL-60 is 1580 nM; in the data set on Bone marrow cell, more than 10000 nM; in data set [1] it was 4030 nM. Moreover, the half-life in data set [2] is 5.5 min; in data set [3] it was 44.9 min.
For `O=C(Nc1ccc([N+](=O)[O-])cc1)c1cc(F)ccc1O`, the 50% inhibitory concentration (IC50) stood at 520 nM in the data set on HL-60, 2080 nM in the data set with NALM-6, 940 nM in the data set on Jurkat and 1100 nM in the data set with KG-1.
For `O=C(Nc1ccc(C(F)(F)F)cc1)c1ccc(F)cc1O` the same measures were 680 nM, 1530 nM, 800 nM and 740 nM.
On to `N#Cc1ccc(NC(=O)c2cc(Cl)ccc2O)c(Cl)c1`, for which the IC50 in the data set with HL-60 came to 500 nM; in the data set with NALM-6, 730 nM; in the data set on Jurkat, 620 nM; with KG-1, 860 nM.
Take `O=C(Nc1cc(C(F)(F)F)cc(C(F)(F)F)c1)c1ccc(Cl)cc1O`: the IC50 in the data set on HL-60 turned out to be 200 nM; in the data set with NALM-6 it was 850 nM; in the data set with Jurkat it was 570 nM; with KG-1 it was 620 nM; in [1], 2530 nM. Also, the inhibition entry in the data set filed under Homo sapiens is “Active”. Further, the half-life in data set [2] was 31.8 min; in [3], 159 min.
Consider `O=C(Nc1cc(C(F)(F)F)cc(C(F)(F)F)c1)c1ccc(-c2ccccc2)cc1O`, for which the IC50 in the data set with HL-60 is 1140 nM; in the data set on NALM-6, 1580 nM; with Jurkat, 1240 nM; in the data set on KG-1, 860 nM.
With `O=C(Nc1ccc(C(F)(F)F)cc1)c1ccc(Cl)cc1O`, the IC50 in the data set with HL-60 was determined as 630 nM; with NALM-6 it was 1180 nM; in the data set on Jurkat, 670 nM; with KG-1, 580 nM.
As to `N#Cc1ccc(NC(=O)c2ccc3cccnc3c2O)c(Cl)c1`, the IC50 in the data set on HL-60 stood at 910 nM; in the data set on NALM-6, 420 nM; with Jurkat, 550 nM; with KG-1, 3670 nM.
For `Cc1cc(C#N)ccc1NC(=O)c1ccc2cccnc2c1O` the same measures were 710 nM, 230 nM, 270 nM and 3240 nM.
For `O=C(Nc1ccc(Cl)c(Cl)c1)c1cc(F)ccc1O` the same measures were 660 nM, 1370 nM, 670 nM and 760 nM.
Take `O=C(Nc1ccc(C(F)(F)F)cc1)c1cc(Br)ccc1O`: the IC50 stood at 580 nM with HL-60, 1090 nM in the data set on NALM-6, 620 nM in the data set with Jurkat and 610 nM in the data set on KG-1.
Taken in the same sequence, the figures for `O=C(Nc1cc(C(F)(F)F)cc(C(F)(F)F)c1)c1cc(Cl)ccc1O` [IMD-0354] were 160 nM, 630 nM, 480 nM and 500 nM.
For the compound `O=C(Nc1ccc(C(F)(F)F)cc1)c1cc(Br)c(F)cc1O`, the IC50 with HL-60 came out at 450 nM; in the data set with NALM-6 it was 1300 nM; in the data set on Jurkat, 880 nM; with KG-1, 820 nM.
Taken in the same sequence, the figures for `O=C(Nc1ccc(Cl)c(C(F)(F)F)c1)c1cc(F)ccc1O` were 600 nM, 970 nM, 530 nM and 540 nM.
Taken in the same sequence, the figures for `O=C(Nc1ccc(C(F)(F)F)cc1)c1ccc(C(F)(F)F)cc1O` were 380 nM, 1120 nM, 820 nM and 780 nM.
For `N#Cc1ccc(NC(=O)c2ccc3cccnc3c2O)c(C#N)c1` the same measures were 890 nM, 350 nM, 270 nM and 3770 nM.
In the case of `O=C(Nc1ccc(OC(F)(F)F)cc1Cl)c1cc(Cl)ccc1O`, the IC50 in the data set on HL-60 is 650 nM; with NALM-6 it was 1350 nM; in the data set with Jurkat, 880 nM; with KG-1 it was 620 nM.
For the compound `O=C(Nc1ccc([N+](=O)[O-])cc1Cl)c1cc(Cl)ccc1O` [NICLOSAMIDE], the half-life in data set [4] is 33.6 min; in data set [2], 6.6 min; in [3], 21 min. Also, the Vz in data set [5] was found to be 0.0025 mg/ng/mL. In [6], this compound displayed a mean residence time MRT inf of 24.2 min. Besides, the IC50 in the data set on HL-60 is 300 nM; with Bone marrow cell, more than 10000 nM; with NALM-6 it was 620 nM; in the data set on Jurkat, 400 nM; in the data set with KG-1, 360 nM; in data set [1], 1530 nM. In addition, the AUC(0-t) in data set [7] is 536 ng·h/mL. The compound further registered a Cp in data set [8] of 0.12 ng/mL. Moreover, the AUC(0-inf) in data set [9] worked out at 536 ng·h/mL. For the same compound, the Vdss in data set [10] is 0.0015 mg/ng/mL.
For the compound `N#Cc1ccc(C(=O)Nc2cc3ccccc3cc2O)cc1`, the 50% inhibitory concentration (IC50) in the data set on HL-60 was more than 10000 nM; in the data set with KG-1, more than 10000 nM; in data set [1] it was more than 7000 nM.
For the compound `O=C(Nc1cc(C(F)(F)F)cc(C(F)(F)F)c1)c1cc(F)ccc1O`, the IC50 with HL-60 came out at 320 nM; in the data set with NALM-6, 620 nM; with Jurkat, 500 nM; in the data set with KG-1, 470 nM.
With `O=C(Nc1ccc(OC(F)(F)F)c(Cl)c1)c1ccc(C(F)(F)F)cc1O`, the IC50 in the data set on HL-60 came to 380 nM; in the data set on NALM-6 it was 950 nM; in the data set with Jurkat, 790 nM; in the data set with KG-1, 640 nM.
For `O=C(Nc1cccc(OC(F)(F)F)c1)c1cc(F)ccc1O` the same measures were 730 nM, 1370 nM, 700 nM and 830 nM.
Taken in the same sequence, the figures for `O=C(Nc1cc(C(F)(F)F)cc(C(F)(F)F)c1)c1cc(Cl)c(-c2ccccc2)cc1O` were 790 nM, 560 nM, 540 nM and 430 nM.
Taken in the same sequence, the figures for `N#Cc1ccc(NC(=O)c2ccc(Br)cc2O)cc1Cl` were 440 nM, 920 nM, 750 nM and 960 nM.
On to `O=C(Nc1ccc(C(F)(F)F)cc1)c1ccc(Br)cc1O`, for which the IC50 with HL-60 stood at 360 nM; in the data set with NALM-6 it was 690 nM; in the data set with Jurkat, 500 nM; with KG-1, 340 nM.
